Assay results from different studies.
Cell line: T47D
Effect on: cell growth or viability

SMILES | test | conditions | endpoint | value
Cc1nc(NC(=O)N2CCC[C@H]2C(N)=O)sc1-c1ccnc(C(C)(C)C(F)(F)F)c1 | ATP luminescence | 5 days | EC50 | 0.444 µM
COC(=O)c1cc(C(C)=NNc2nc(-c3ccc4c(c3)OCCCO4)cs2)ccc1O | MTT | 96 h | IC50 | 21.2 µM
COc1cccc2c1C(=O)c1c(O)c3c(c(O)c1C2=O)C[C@@](O)(C(=O)CO)C[C@@H]3O[C@H]1C[C@H](N)[C@H](O)[C@H](C)O1 | MTT | 24 h | IC50 | 75.9 µM
Cc1c(Cl)c(=O)oc2cc(OCCCCSC#N)ccc12 | SRB | – | GI50 | 24 µM
C=C[C@]1(C)C=C2CC[C@H]3C(C)(C)CCC[C@]3(C)[C@H]2CC1 | MTT | 75 h | IC50 | 159 µM
C[C@H](Nc1ccc2c(c1)OCCn1cc(N3C(=O)OC[C@H]3C(F)F)nc1-2)C(N)=O | ATP luminescence | 5 days | EC50 | 0.0312 µM
COC(=O)c1cc(C(C)=NNc2nc(-c3ccc(C)cc3)cs2)ccc1O | MTT | 96 h | IC50 | 24.1 µM
CN(C)c1cccc2c(S(=O)(=O)NCCCCN=C=S)cccc12 | MTT | 24 h | IC50 | 21.1 µM
N#CSCCCCOc1ccc2c(-c3ccccc3)cc(=O)oc2c1 | SRB | – | GI50 | 34 µM
COc1cccc2c1C(=O)c1c(O)c3c(c(O)c1C2=O)C[C@@](O)(C(=O)CO)C[C@@H]3O[C@H]1C[C@H](N)[C@H](O)[C@H](C)O1 | MTT | 75 h | IC50 | 0.27 µM
CS(=O)(=O)NCCCCN=C=S | MTT | 24 h | IC50 | 26.9 µM
